Data: ChEMBL document CHEMBL1139845, “Synthesis and biological evaluation of novel 1-deoxy-1-[6-[((hetero)arylcarbonyl)hydrazino]- 9H-purin-9-yl]-N-ethyl-beta-D-ribofuranuronamide derivatives as useful templates for the development of A2B adenosine receptor agonists” (J Med Chem, 2007)

What was measured:
[1] = biological target: Adenosine receptor A2a (Homo sapiens, UniProt P29274); assay: Displacement of [3H]CGS-21680 from human adenosine A2A receptor expressed in CHO cells; format: cell-based
Chain of Adenosine receptor A2a (P29274 whole entry): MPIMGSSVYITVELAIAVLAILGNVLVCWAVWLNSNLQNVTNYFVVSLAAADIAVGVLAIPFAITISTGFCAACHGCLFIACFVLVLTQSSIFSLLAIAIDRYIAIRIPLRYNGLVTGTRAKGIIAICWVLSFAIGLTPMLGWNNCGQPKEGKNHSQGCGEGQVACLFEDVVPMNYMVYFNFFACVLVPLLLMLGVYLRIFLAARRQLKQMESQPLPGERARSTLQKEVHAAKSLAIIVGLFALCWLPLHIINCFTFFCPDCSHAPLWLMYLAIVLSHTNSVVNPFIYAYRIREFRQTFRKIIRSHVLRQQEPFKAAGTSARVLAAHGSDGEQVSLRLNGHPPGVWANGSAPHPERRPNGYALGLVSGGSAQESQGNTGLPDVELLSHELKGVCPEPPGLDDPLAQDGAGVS

[2] = biological target: T1, Adenosine receptor A3 (Homo sapiens, UniProt P0DMS8); assay: (§1) Displacement of [125I]AB-MECA from human adenosine A3 receptor expressed in CHO cells; format: cell-based
T1 sequence (P0DMS8 whole entry): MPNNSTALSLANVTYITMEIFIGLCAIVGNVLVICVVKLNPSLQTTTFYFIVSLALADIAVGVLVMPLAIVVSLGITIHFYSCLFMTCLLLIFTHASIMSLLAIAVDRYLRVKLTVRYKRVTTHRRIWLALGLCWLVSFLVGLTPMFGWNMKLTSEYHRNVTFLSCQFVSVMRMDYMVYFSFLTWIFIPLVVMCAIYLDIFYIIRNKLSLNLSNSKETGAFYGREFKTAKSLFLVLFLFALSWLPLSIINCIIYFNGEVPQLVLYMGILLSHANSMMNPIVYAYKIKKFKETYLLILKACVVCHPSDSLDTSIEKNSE
Procedure, shortened: (§2)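 Membranes from CHO cells expressing hA3, 50 µg protein/assay, pretreated with adenosine deaminase. Incubated with [¹²⁵I]AB-MECA in 50 mM Tris-HCl, 10 mM MgCl₂, 1 mM EDTA, pH 7.4, at 6–8 concentrations of test compound, 60 min at 37 °C. Nonspecific binding defined with 1 µM AB-MECA. GF/B filtration. Ki obtained by Cheng–Prusoff. Mean ± SEM of 3–4 experiments in duplicate.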

[3] = biological target: T2, Adenosine receptor A3 (Homo sapiens) (UniProt P0DMS8); assay: as §1; format: cell-based; procedure, shortened: as §2
T2 sequence (whole entry): T1 sequence (P0DMS8 whole entry)

[4] = biological target: T3, Adenosine receptor A1 (Homo sapiens, UniProt P30542); assay: (§3) Displacement of [3H]CHA from human adenosine A1 receptor expressed in CHO cells; format: cell-based
T3 sequence (P30542 whole entry): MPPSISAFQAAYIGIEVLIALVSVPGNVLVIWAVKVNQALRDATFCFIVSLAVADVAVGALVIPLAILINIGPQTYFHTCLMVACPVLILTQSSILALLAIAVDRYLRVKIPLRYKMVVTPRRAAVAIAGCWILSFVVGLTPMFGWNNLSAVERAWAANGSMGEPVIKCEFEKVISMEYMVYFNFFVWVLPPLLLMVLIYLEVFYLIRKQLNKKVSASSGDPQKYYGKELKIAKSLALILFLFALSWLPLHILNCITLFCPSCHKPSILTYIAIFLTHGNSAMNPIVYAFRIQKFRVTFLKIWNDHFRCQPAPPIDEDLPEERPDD
Procedure, shortened: (§4)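 Membranes from hA1 CHO cells, 50 µg protein/assay, pretreated with adenosine deaminase. Incubated with 1 nM [³H]CHA in 50 mM Tris-HCl pH 7.4 at 6–8 concentrations, 150 min at 25 °C. Nonspecific binding defined with 10 µM CHA. GF/B filtration and scintillation counting. Ki obtained by Cheng–Prusoff. Mean ± SEM of 3–4 experiments in duplicate.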

[5] = biological target: T4, Adenosine receptor A1 (Homo sapiens) (UniProt P30542); assay: as §3; format: cell-based; procedure, shortened: as §4
T4 sequence (whole entry): T3 sequence (P30542 whole entry)

[6] = biological target: T5, Adenosine receptor A2b (Homo sapiens, UniProt P29275); assay: (§5) Activity at human adenosine A2B receptor expressed in CHO cells assessed as stimulation of cAMP levels; format: functional, cell-based
T5 sequence (P29275 whole entry): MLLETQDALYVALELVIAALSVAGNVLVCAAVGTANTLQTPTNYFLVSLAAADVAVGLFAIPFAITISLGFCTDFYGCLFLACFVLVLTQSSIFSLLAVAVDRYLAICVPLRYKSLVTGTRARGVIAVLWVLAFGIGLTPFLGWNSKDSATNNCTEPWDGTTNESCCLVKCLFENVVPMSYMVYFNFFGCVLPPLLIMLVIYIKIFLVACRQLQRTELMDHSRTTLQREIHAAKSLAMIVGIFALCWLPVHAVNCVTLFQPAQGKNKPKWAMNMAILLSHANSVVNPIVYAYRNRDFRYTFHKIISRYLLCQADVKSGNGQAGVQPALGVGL
Procedure, shortened: (§6)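 Whole CHO cells transfected with human A2B (1 × 10⁶ cells/assay), preincubated 10 min at 37 °C with adenosine deaminase 2 IU/mL and Ro 20-1724 as PDE inhibitor. Ligands (1 nM to 10 µM) were then added for 5 min. Stopped with cold 6% TCA and ether-extracted. cAMP measured by competition binding to bovine adrenal binding protein with [³H]cAMP. Mean ± SEM of 3–4 experiments in duplicate.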

[7] = biological target: T6, Adenosine receptor A2b (Homo sapiens) (UniProt P29275); assay: as §5; format: functional, cell-based; parameters: concentration or dose not given beside the values; procedure, shortened: as §6
T6 sequence (whole entry): T5 sequence (P29275 whole entry)

Row | Compound | Ki [1] [µM] | Ki [2] [µM] | Activity [3] [%] | Activity [1] [%] | Ki [4] [µM] | Activity [5] [%] | EC50 [6] [µM] | Activity [7] [%] | Activity ([7]; filed as agonist)
1 | CCNC(=O)[C@H]1O[C@@H](n2cnc3c(NNC(=O)c4ccc(C)s4)ncnc32)[C@H](O)[C@@H]1O | 2.1 | > 5 | 19 |  | 1.1 |  |  |  | 
2 | CCNC(=O)[C@H]1O[C@@H](n2cnc3c(NNC(=O)c4ccccc4)nc(Cl)nc32)[C@H](O)[C@@H]1O | > 5 | > 5 | 45 | 40 | > 5 | 37 | > 5 | 5 | 
3 | CCNC(=O)[C@H]1O[C@@H](n2cnc3c(NNC(=O)c4ccc(C)o4)ncnc32)[C@H](O)[C@@H]1O | 1.6 | > 5 | 15 |  |  |  |  |  | 
4 | CCNC(=O)[C@H]1O[C@@H](n2cnc3c(NNC(=O)c4ccco4)nc(Cl)nc32)[C@H](O)[C@@H]1O | 4.95 | > 5 | 26 |  | 3.5 |  |  |  | 
5 | CCNC(=O)[C@H]1O[C@@H](n2cnc3c(NNC(=O)c4ccsc4)nc(Cl)nc32)[C@H](O)[C@@H]1O | 3.3 | > 5 | 18 |  |  |  |  |  | 
6 | CCNC(=O)[C@H]1O[C@@H](n2cnc3c(NNC(=O)c4nc([N+](=O)[O-])cn4C)ncnc32)[C@H](O)[C@@H]1O | > 5 | > 5 | 11 | 12 | > 5 | 7 | > 5 | 14 | 
7 | CCNC(=O)[C@H]1O[C@@H](n2cnc3c(NNC(=O)c4ccc(Cl)cc4)ncnc32)[C@H](O)[C@@H]1O | > 5 | > 5 | 20 | 8 | > 5 | 5 | > 5 | 6 | 
8 | CCNC(=O)[C@H]1O[C@@H](n2cnc3c(NNC(=O)Cc4cccs4)nc(Cl)nc32)[C@H](O)[C@@H]1O |  | 0.025 |  |  |  |  |  |  | 

Results, then the compound that gave them:

Row | Ki [1] [µM] | Ki [2] [µM] | Activity [3] [%] | Activity [1] [%] | Ki [4] [µM] | Activity [5] [%] | EC50 [6] [µM] | Activity [7] [%] | Activity ([7]; filed as agonist) | Compound
9 | 3.2 | > 5 | 11 |  |  |  |  |  |  | CCNC(=O)[C@H]1O[C@@H](n2cnc3c(NNC(=O)c4ccc[nH]4)nc(Cl)nc32)[C@H](O)[C@@H]1O
10 | > 5 | > 5 | 8 | 18 | > 5 | 35 | > 5 | 10 |  | CCNC(=O)[C@H]1O[C@@H](n2cnc3c(NNC(=O)c4ccccc4)ncnc32)[C@H](O)[C@@H]1O
11 | > 5 | > 5 | 15 | 2 | > 5 | 5 | > 5 | 24 |  | CCNC(=O)[C@H]1O[C@@H](n2cnc3c(NNC(=O)c4cc(-c5ccccc5)on4)nc(Cl)nc32)[C@H](O)[C@@H]1O
12 | 1.7 | > 5 | 12 |  |  |  |  |  |  | CCNC(=O)[C@H]1O[C@@H](n2cnc3c(NNC(=O)c4cccs4)nc(Cl)nc32)[C@H](O)[C@@H]1O
13 | 1.2 | > 5 | 13 |  | 0.78 |  | 0.369 |  |  | CCNC(=O)[C@H]1O[C@@H](n2cnc3c(NNC(=O)c4ccc(Br)o4)ncnc32)[C@H](O)[C@@H]1O
14 | 3.8 | > 5 | 9 |  | 1.6 |  |  |  |  | CCNC(=O)[C@H]1O[C@@H](n2cnc3c(NNC(=O)c4sccc4C)nc(Cl)nc32)[C@H](O)[C@@H]1O
15 | 1.55 | > 5 | 23 |  | 1.05 |  |  |  | Agonist | CCNC(=O)[C@H]1O[C@@H](n2cnc3c(NNC(=O)c4ccco4)ncnc32)[C@H](O)[C@@H]1O
16 | 4.1 | > 5 | 17 |  | 2.6 |  |  |  |  | CCNC(=O)[C@H]1O[C@@H](n2cnc3c(NNC(=O)c4ccc(C)s4)nc(Cl)nc32)[C@H](O)[C@@H]1O
17 | > 5 | > 5 | 17 | 7 | > 5 | 11 | > 5 | 9 |  | CCNC(=O)[C@H]1O[C@@H](n2cnc3c(NNC(=O)c4cccnc4)ncnc32)[C@H](O)[C@@H]1O
18 | > 5 | > 5 | 16 | 3 | > 5 | 7 | > 5 | 21 |  | CCNC(=O)[C@H]1O[C@@H](n2cnc3c(NNC(=O)c4cc(C)on4)nc(Cl)nc32)[C@H](O)[C@@H]1O
